# Source: ChEMBL document CHEMBL1649256, “Comparison of assessment of oxygen consumption, Etest, and CLSI M38-A2 broth microdilution methods for evaluation of the susceptibility of Aspergillus fumigatus to posaconazole” (2009)
# Columns and labels:
# Assay type in all cases: functional
# [1] = tested on: Aspergillus fumigatus; test: Antimicrobial activity against Aspergillus fumigatus isolate 41 by CLSI M38-A2 broth microdilution method
# Outline: (§1)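 CLSI M38-A2 broth microdilution with posaconazole. MIC taken as the lowest concentration with no visible growth at 48 h. C. parapsilosis ATCC 22019 and C. krusei ATCC 6258 were included as QC strains in every run.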
# [2] = tested on: Aspergillus fumigatus; test: Antimicrobial activity against Aspergillus fumigatus isolate 45 by CLSI M38-A2 broth microdilution method
# [3] = tested on: Aspergillus fumigatus; test: Antimicrobial activity against Aspergillus fumigatus isolate 47 by CLSI M38-A2 broth microdilution method
# [4] = tested on: Aspergillus fumigatus; test: Antimicrobial activity against Aspergillus fumigatus isolate 48 by oxygen consumption method
# [5] = tested on: Aspergillus fumigatus; test: Antimicrobial activity against Aspergillus fumigatus isolate 2 after 24 hrs by Etest; settings: isolate 2, 24 h
# Outline: (§2)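 Posaconazole Etest strips placed on RPMI 1640 agar with 2% glucose, pH 7.0, and run per the strip maker's instructions. Incubation at 35°C, with the MIC read at 24 h and at 48 h.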
# [6] = tested on: Aspergillus fumigatus; test: Antimicrobial activity against Aspergillus fumigatus isolate 4 after 24 hrs by Etest; settings: isolate 4, 24 h
# Outline: (§3)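 Posaconazole Etest strips on RPMI 1640 agar with 2% glucose, pH 7.0, run per the strip maker's instructions. Incubated at 35°C. MIC read at 24 h and at 48 h, matching the time in each line.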
# [7] = tested on: Aspergillus fumigatus; test: Antimicrobial activity against Aspergillus fumigatus isolate 6 after 24 hrs by Etest; settings: isolate 6, 24 h
# [8] = tested on: Aspergillus fumigatus; test: Antimicrobial activity against Aspergillus fumigatus isolate 7 after 24 hrs by Etest; settings: isolate 7, 24 h
# [9] = tested on: Aspergillus fumigatus; test: Antimicrobial activity against Aspergillus fumigatus isolate 14 after 24 hrs by Etest; settings: isolate 14, 24 h; outline: as §2
# [10] = tested on: Aspergillus fumigatus; test: Antimicrobial activity against Aspergillus fumigatus isolate 20 after 24 hrs by Etest; settings: isolate 20, 24 h; outline: as §2
# [11] = tested on: Aspergillus fumigatus; test: Antimicrobial activity against Aspergillus fumigatus isolate 34 after 24 hrs by Etest; settings: isolate 34, 24 h; outline: as §3
# [12] = tested on: Aspergillus fumigatus; test: Antimicrobial activity against Aspergillus fumigatus isolate 35 after 24 hrs by Etest; settings: isolate 35, 24 h; outline: as §3
# [13] = tested on: Aspergillus fumigatus; test: Antimicrobial activity against Aspergillus fumigatus isolate 44 after 24 hrs by Etest; settings: isolate 44, 24 h
# [14] = tested on: Aspergillus fumigatus; test: Antimicrobial activity against Aspergillus fumigatus isolate 4 after 48 hrs by Etest; settings: isolate 4, 48 h; outline: as §3
# [15] = tested on: Aspergillus fumigatus; test: Antimicrobial activity against Aspergillus fumigatus isolate 6 after 48 hrs by Etest; settings: isolate 6, 48 h
# [16] = tested on: Aspergillus fumigatus; test: Antimicrobial activity against Aspergillus fumigatus isolate 7 after 48 hrs by Etest; settings: isolate 7, 48 h
# [17] = tested on: Aspergillus fumigatus; test: Antimicrobial activity against Aspergillus fumigatus isolate 11 after 48 hrs by Etest; settings: isolate 11, 48 h; outline: as §2
# [18] = tested on: Aspergillus fumigatus; test: Antimicrobial activity against Aspergillus fumigatus isolate 12 after 48 hrs by Etest; settings: isolate 12, 48 h; outline: as §2
# [19] = tested on: Aspergillus fumigatus; test: Antimicrobial activity against Aspergillus fumigatus isolate 31 after 48 hrs by Etest; settings: isolate 31, 48 h
# Outline: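 Etest strips on RPMI 1640 agar with 2% glucose, pH 7.0, run per manufacturer's instructions. Incubated at 35°C; MIC read at 48 h.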
# [20] = tested on: Aspergillus fumigatus; test: Antimicrobial activity against Aspergillus fumigatus isolate 35 after 48 hrs by Etest; settings: isolate 35, 48 h; outline: as §3
# [21] = tested on: Aspergillus fumigatus; test: Antimicrobial activity against Aspergillus fumigatus isolate 37 after 48 hrs by Etest; settings: isolate 37, 48 h; outline: as §3
# [22] = tested on: Aspergillus fumigatus; test: Antimicrobial activity against Aspergillus fumigatus isolate 38 after 48 hrs by Etest; settings: isolate 38, 48 h; outline: as §3
# [23] = tested on: Aspergillus fumigatus; test: Antimicrobial activity against Aspergillus fumigatus isolate 40 after 48 hrs by Etest; settings: isolate 40, 48 h; outline: as §3
# [24] = tested on: Aspergillus fumigatus; test: Antimicrobial activity against Aspergillus fumigatus isolate 42 after 48 hrs by Etest; settings: isolate 42, 48 h; outline: as §3
# [25] = tested on: Aspergillus fumigatus; test: Antimicrobial activity against Aspergillus fumigatus isolate 49 after 48 hrs by Etest; settings: isolate 49, 48 h
# [26] = tested on: Aspergillus fumigatus; test: Antimicrobial activity against Aspergillus fumigatus isolate 2 by oxygen consumption method
# Outline: (§4)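 Conidial suspension in RPMI 1640 broth with posaconazole at 0.25 and 2 μg/ml. Tubes agitated 12 h at 37°C in a biological oxygen monitor. Available oxygen was monitored continuously, and the MIC was assigned from the oxygen quantification.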
# [27] = tested on: Aspergillus fumigatus; test: Antimicrobial activity against Aspergillus fumigatus isolate 6 by oxygen consumption method
# [28] = tested on: Aspergillus fumigatus; test: Antimicrobial activity against Aspergillus fumigatus isolate 8 by oxygen consumption method
# [29] = tested on: Aspergillus fumigatus; test: Antimicrobial activity against Aspergillus fumigatus isolate 13 by oxygen consumption method; outline: as §4
# [30] = tested on: Aspergillus fumigatus; test: Antimicrobial activity against Aspergillus fumigatus isolate 16 by oxygen consumption method; outline: as §4
# [31] = tested on: Aspergillus fumigatus; test: Antimicrobial activity against Aspergillus fumigatus isolate 26 by oxygen consumption method
# Outline: (§5)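 Conidial suspension in RPMI 1640 broth, 1.5 ml, with two drug concentrations (0.25 and 2 μg/ml). Tubes agitated 12 h at 37°C in a biological oxygen monitor. Available oxygen monitored continuously and quantified to assign the MIC.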
# [32] = tested on: Aspergillus fumigatus; test: Antimicrobial activity against Aspergillus fumigatus isolate 27 by oxygen consumption method; outline: as §5
# [33] = tested on: Aspergillus fumigatus; test: Antimicrobial activity against Aspergillus fumigatus isolate 29 by oxygen consumption method; outline: as §5
# [34] = tested on: Aspergillus fumigatus; test: Antimicrobial activity against Aspergillus fumigatus isolate 30 by oxygen consumption method; outline: as §5
# [35] = tested on: Aspergillus fumigatus; test: Antimicrobial activity against Aspergillus fumigatus isolate 32 by oxygen consumption method
# Outline: (§6)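 Conidial suspension in RPMI 1640 broth, tested at two posaconazole levels (0.25 and 2 μg/ml). Agitated for 12 h at 37°C in a biological oxygen monitor. MIC derived from continuous monitoring and quantification of the available oxygen.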
# [36] = tested on: Aspergillus fumigatus; test: Antimicrobial activity against Aspergillus fumigatus isolate 35 by oxygen consumption method; outline: as §6
# [37] = tested on: Aspergillus fumigatus; test: Antimicrobial activity against Aspergillus fumigatus isolate 42 by oxygen consumption method; outline: as §6
# [38] = tested on: Aspergillus fumigatus; test: Antimicrobial activity against Aspergillus fumigatus isolate 6 by CLSI M38-A2 broth microdilution method
# [39] = tested on: Aspergillus fumigatus; test: Antimicrobial activity against Aspergillus fumigatus isolate 13 by CLSI M38-A2 broth microdilution method
# Outline: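 Posaconazole broth microdilution follows CLSI M38-A2. The MIC is the lowest concentration with no visible growth at 48 h. Candida parapsilosis ATCC 22019 and Candida krusei ATCC 6258 were included as QC strains in every run.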
# [40] = tested on: Aspergillus fumigatus; test: Antimicrobial activity against Aspergillus fumigatus isolate 24 by CLSI M38-A2 broth microdilution method
# Outline: (§7)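 Reference broth microdilution per CLSI M38-A2. MIC read as absence of visible growth at 48 h. C. parapsilosis ATCC 22019 and C. krusei ATCC 6258 QC strains run in each test session.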
# [41] = tested on: Aspergillus fumigatus; test: Antimicrobial activity against Aspergillus fumigatus isolate 26 by CLSI M38-A2 broth microdilution method; outline: as §7
# [42] = tested on: Aspergillus fumigatus; test: Antimicrobial activity against Aspergillus fumigatus isolate 27 by CLSI M38-A2 broth microdilution method; outline: as §7
# [43] = tested on: Aspergillus fumigatus; test: Antimicrobial activity against Aspergillus fumigatus isolate 28 by CLSI M38-A2 broth microdilution method; outline: as §7
# [44] = tested on: Aspergillus fumigatus; test: Antimicrobial activity against Aspergillus fumigatus isolate 29 by CLSI M38-A2 broth microdilution method; outline: as §7
# [45] = tested on: Aspergillus fumigatus; test: Antimicrobial activity against Aspergillus fumigatus isolate 31 by CLSI M38-A2 broth microdilution method; outline: as §7
# [46] = tested on: Aspergillus fumigatus; test: Antimicrobial activity against Aspergillus fumigatus isolate 40 by CLSI M38-A2 broth microdilution method; outline: as §1
structure (smiles),measurement,setting,value
CC[C@@H]([C@H](C)O)n1ncn(-c2ccc(N3CCN(c4ccc(OC[C@@H]5CO[C@@](Cn6cncn6)(c6ccc(F)cc6F)C5)cc4)CC3)cc2)c1=O [POSACONAZOLE],MIC,[1],0.06 µg/mL
same,MIC,[2],0.125 µg/mL
same,MIC,[3],0.125 µg/mL
same,MIC,[4],≤ 0.25 µg/mL
same,MIC,[5],0.5 µg/mL
same,MIC,[6],0.125 µg/mL
same,MIC,[7],1 µg/mL
same,MIC,[8],0.25 µg/mL
same,MIC,[9],0.25 µg/mL
same,MIC,[10],0.25 µg/mL
same,MIC,[11],≤ 0.03 µg/mL
same,MIC,[12],0.25 µg/mL
same,MIC,[13],≤ 0.03 µg/mL
same,MIC,[14],0.25 µg/mL
same,MIC,[15],4 µg/mL
same,MIC,[16],0.25 µg/mL
same,MIC,[17],0.25 µg/mL
same,MIC,[18],0.5 µg/mL
same,MIC,[19],0.125 µg/mL
same,MIC,[20],0.25 µg/mL
same,MIC,[21],0.125 µg/mL
same,MIC,[22],0.125 µg/mL
same,MIC,[23],0.25 µg/mL
same,MIC,[24],0.125 µg/mL
same,MIC,[25],0.5 µg/mL
same,MIC,[26],≥ 0.5 µg/mL
same,MIC,[27],≤ 0.25 µg/mL
same,MIC,[28],≥ 0.5 µg/mL
same,MIC,[29],≥ 0.5 µg/mL
same,MIC,[30],≥ 0.5 µg/mL
same,MIC,[31],≥ 0.5 µg/mL
same,MIC,[32],≥ 0.5 µg/mL
same,MIC,[33],≤ 0.25 µg/mL
same,MIC,[34],≤ 0.25 µg/mL
same,MIC,[35],≤ 0.25 µg/mL
same,MIC,[36],≤ 0.25 µg/mL
same,MIC,[37],≤ 0.25 µg/mL
same,MIC,[38],0.125 µg/mL
same,MIC,[39],0.125 µg/mL
same,MIC,[40],0.125 µg/mL
same,MIC,[41],0.125 µg/mL
same,MIC,[42],0.125 µg/mL
same,MIC,[43],0.25 µg/mL
same,MIC,[44],0.125 µg/mL
same,MIC,[45],0.125 µg/mL
same,MIC,[46],0.125 µg/mL
